This note sets out measurements from the array DNA melting data of Ke et al. (doi:10.1101/2024.01.08.574731).

The nature of data set [1]: melting temperature; fluorescence melt of hairpins on a sequencing array, two-state fit, raised by 9.35 °C to match UV melts. As to conditions: sodium 0.088 M. Put shortly: (§1)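 Cy3 signals were normalised both to pre-quench Cy3 and to control constructs. They came from library hairpins carrying annealed Cy3 and quencher oligos on a sequenced MiSeq flow cell, imaged in 50 mM Na-HEPES pH 8.0, 25 mM NaCl, in 2.5 °C steps up to 60 °C. Bootstrapped two-state fits gave melting temperature and folding enthalpy, and four replicates were combined by inverse variance. Fitted temperatures were then raised by 9.35 °C to match UV melts.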

Data set [2] is described as follows: folding enthalpy; higher = less favourable; fluorescence melt of hairpins on a sequencing array, two-state fit. To be noted: sodium 0.088 M. Put shortly: as §1

Regarding GGAAACGAAAGTTGCTCC ((((((....)))..))), in data set [1], the Tm was 27.1 °C. The folding enthalpy in data set [2] is -12.8 kcal/mol.
In the case of GGAAACGAAAGTTTCC ((((((....)))))), the Tm in data set [1] is 63.3 °C. Moreover, in data set [2], the folding enthalpy was -34.6 kcal/mol.
For the sequence GGAAACGAAAGTTTCTCC ((((((....)))..))), the Tm in data set [1] was determined as 45.9 °C. Also, the folding enthalpy in data set [2] is -13.8 kcal/mol.
With GGAAACGGAAACGCTTCC ((((.((....)).)))), the Tm in data set [1] is 43.4 °C. Moreover, in data set [2], the folding enthalpy was -34.1 kcal/mol.
For GGAAACGGAAACGTTCCC ((.((((....)))).)) the same measures were 45.1 °C and -23.1 kcal/mol.
On to GGAAAGCGAAAGCTCTCC (((.(((....))).))), for which the Tm in data set [1] was 44 °C. For the same sequence, the folding enthalpy in data set [2] was -22.8 kcal/mol.
Consider GGAAAGTCGAAAGACTCC (((..(((....)))))), for which the Tm in data set [1] stood at 33.7 °C. In data set [2], the folding enthalpy is -15.6 kcal/mol.
For GGAAATCCGAAAGGATCC (((..(((....)))))) the same measures were 35.4 °C and -13.1 kcal/mol.
Consider GGAAATCGAAAGATGTCC (((.(((....))).))), for which the Tm in data set [1] was found to be 40.9 °C. In data set [2], the folding enthalpy was -29 kcal/mol.
Turning to GGAACACGAAAGTGCTCC (((.(((....))).))), in data set [1], the Tm came out at 50.2 °C. For the same sequence, the folding enthalpy in data set [2] is -40.7 kcal/mol.
In the case of GGAACACGAAAGTGTCC (((.(((....)))))), in data set [1], the Tm was determined as 52 °C. Moreover, the folding enthalpy in data set [2] is -23.5 kcal/mol.
On to GGAACAGCGAAAGCTTCC (((..(((....)))))), for which the Tm in data set [1] came out at 35.5 °C. Further, the folding enthalpy in data set [2] is -18.4 kcal/mol.
GGAACCCGAAAGGGGTCC (((.(((....))).))): the Tm in data set [1] is 68.2 °C. Also, the folding enthalpy in data set [2] was -30.4 kcal/mol.
GGAACCGAAAGGTAATCC ((((((....)))..))): the Tm in data set [1] amounted to 26.8 °C. Besides, the folding enthalpy in data set [2] is -9.87 kcal/mol.
Taken in the same sequence, the figures for GGAACCGAAAGGTACTCC ((((((....)))..))) were 33.3 °C and -12.6 kcal/mol.
GGAACCGAAAGGTGTTCC ((((((....)))..))): the Tm in data set [1] was determined as 40.5 °C. In addition, the folding enthalpy in data set [2] was -17.6 kcal/mol.
Turning to GGAACGACGAAAGTCTCC (((..(((....)))))), in data set [1], the Tm amounted to 27.6 °C. The folding enthalpy in data set [2] was -10.9 kcal/mol.
On to GGAACGGGAAACCGCTCC (((.(((....))).))), for which, in data set [1], the Tm worked out at 48.7 °C. In addition, the folding enthalpy in data set [2] is -28.1 kcal/mol.
For the sequence GGAACTCGAAAGAGGTCC (((.(((....))).))), in data set [1], the Tm is 60 °C. Moreover, the folding enthalpy in data set [2] is -39 kcal/mol.
Taken in the same sequence, the figures for GGAAGACGAAAGTCTCC (((.(((....)))))) were 52.3 °C and -20.9 kcal/mol.
For GGAAGAGCGAAAGCTTCC (((..(((....)))))) the same measures were 43.8 °C and -16.1 kcal/mol.
With GGAAGCGAAAGCTAATCC ((((((....)))..))), the Tm in data set [1] came to 26.7 °C. In data set [2], the folding enthalpy is -12 kcal/mol.
As for GGAAGCGAAAGCTCCTCC ((((((....)))..))), the Tm in data set [1] came to 51.3 °C. In data set [2], the folding enthalpy is -16.8 kcal/mol.
Regarding GGAAGCGAAAGCTCTCC ((((((....))).))), the Tm in data set [1] worked out at 43.5 °C. Also, the folding enthalpy in data set [2] was -16.2 kcal/mol.
GGAAGCGAAAGCTGTTCC ((((((....)))..))): the Tm in data set [1] worked out at 36.5 °C. For the same sequence, the folding enthalpy in data set [2] is -12.1 kcal/mol.
Take GGAAGCGAAAGCTTGTCC ((((((....)))..))): in data set [1], the Tm amounted to 35.8 °C. Moreover, in data set [2], the folding enthalpy was -10.3 kcal/mol.
As for GGAAGCGCGAAAGCGTCC (((..(((....)))))), the Tm in data set [1] turned out to be 37.3 °C. For the same sequence, the folding enthalpy in data set [2] was -9.67 kcal/mol.
Consider GGAAGCGGAAACGCCTCC (((.(((....))).))), for which the Tm in data set [1] is 45.6 °C. Also, the folding enthalpy in data set [2] was -20 kcal/mol.
For GGAAGGCCGAAAGGCTCC (((..(((....)))))) the same measures were 34.6 °C and -11.9 kcal/mol.
With GGAAGGGGAAACCCCTCC (((.(((....))).))), the Tm in data set [1] amounted to 45 °C. Besides, the folding enthalpy in data set [2] is -21.1 kcal/mol.
For GGAAGGGGAAACCCTCCC ((.((((....)))).)) the same measures were 41.1 °C and -21 kcal/mol.
Regarding GGAAGGGGAAACCCTTCC (((((((....))))))), in data set [1], the Tm amounted to 64.4 °C. Further, the folding enthalpy in data set [2] was -35.1 kcal/mol.
Consider GGAAGGGGAAACCTTTCC ((((.((....)).)))), for which the Tm in data set [1] stood at 43.3 °C. In data set [2], the folding enthalpy was -23.4 kcal/mol.
Regarding GGAAGTGGAAACGCTTCC (((((.(....).))))), the Tm in data set [1] was 50.8 °C. Moreover, the folding enthalpy in data set [2] was -41.7 kcal/mol.
In the case of GGAATCCGAAAGGAATCC (((.(((....))).))), in data set [1], the Tm was 48.7 °C. Also, the folding enthalpy in data set [2] was -31.2 kcal/mol.
Taken in the same sequence, the figures for GGAATCCGAAAGGAGTCC (((.(((....))).))) were 55.8 °C and -42.5 kcal/mol.
For the sequence GGAATCGAAAGATCCTCC ((((((....)))..))), the Tm in data set [1] came out at 42.7 °C. Besides, the folding enthalpy in data set [2] is -21.4 kcal/mol.
